Assay results reported in ChEMBL document CHEMBL1153955, “Indolylarylsulfones bearing natural and unnatural amino acids. Discovery of potent inhibitors of HIV-1 non-nucleoside wild type and resistant mutant strains reverse transcriptase and coxsackie B4 virus” (J Med Chem, 2009).

Experiments:
[1] = system: Human alphaherpesvirus 1; test: Antiviral activity against thymidine kinase deficient and acyclovir resistant HSV1 KOS in human HEL cells assessed as protection against virus-induced cytopathicity; type: functional, organism-based; details: Human alphaherpesvirus 1, KOS
[2] = system: Sindbis virus; test: Antiviral activity against Sindbis virus in african green monkey Vero cells assessed as protection against virus-induced cytopathicity; type: functional, organism-based
Procedure, shortened: (§1)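 Confluent cell monolayers inoculated with 100 CCID₅₀ virus. After 1-2 h adsorption, residual virus removed and cultures incubated with varying compound concentrations. Cytopathicity scored once it reached completion in untreated infected controls. EC₅₀ = dose reducing virus-induced cytopathogenicity by 50%.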

[3] = target: Human immunodeficiency virus type 1 reverse transcriptase (Human immunodeficiency virus 1, UniProt Q72547); test: Inhibition of HIV1 reverse transcriptase p66/p51; details: read-out: IC50
[4] = system: Influenza B virus; test: Antiviral activity against influenza B virus in MDCK cells assessed as reduction of virus-induced cytopathicity by visual cytopathic effect scoring method; type: functional, organism-based
[5] = target: Human immunodeficiency virus type 1 reverse transcriptase (Human immunodeficiency virus 1, UniProt Q72547, Y181I); test: Inhibition of HIV1 reverse transcriptase p66/p51 Y181I mutant; details: read-out: IC50
Procedure, shortened: (§2)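 Substrate was 0.5 µg poly(rA)/oligo(dT) 10:1 (0.3 µM 3′-OH ends) with 10 µM [³H]dTTP, at 37 °C. Acid-precipitable radioactivity was counted on GF/C filters after TCA washes.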

[6] = system: Punta Toro virus; test: Antiviral activity against Punta Toro virus in african green monkey Vero cells assessed as protection against virus-induced cytopathicity; type: functional, organism-based; procedure, shortened: as §1
[7] = target: Human immunodeficiency virus type 1 reverse transcriptase (Human immunodeficiency virus 1, UniProt Q72547, L100I); test: Inhibition of HIV1 reverse transcriptase p66/p51 L100I mutant; details: read-out: IC50; procedure, shortened: as §2
[8] = system: Vesicular stomatitis virus; test: Antiviral activity against VSV in human HEL cells assessed as protection against virus-induced cytopathicity; type: functional, organism-based
[9] = system: Human immunodeficiency virus 2; test: Antiviral activity against HIV2 ROD in human CEM cells assessed as protection against virus-induced cytopathicity after 4 days; type: functional, organism-based; details: Human immunodeficiency virus 2, ROD, CCRF-CEM, 96 h
Procedure, shortened: (§3)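 CEM cells (~3 × 10⁵ cells/mL) infected with ~100 CCID₅₀ per mL of HIV-1 (IIIB) or HIV-2 (ROD), then seeded into wells containing compound dilutions. After 4 days at 37 °C, syncytium (giant cell) formation was examined microscopically. EC₅₀ = concentration protecting CEM cells from HIV cytopathicity by 50%.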

[10] = system: Coxsackievirus B4; test: Antiviral activity against Coxsackievirus B4 in human HeLa cells assessed as protection against virus-induced cytopathicity; type: functional, organism-based; details: Enterovirus B; procedure, shortened: as §1
[11] = Cytotoxicity against human HEL cells assessed as drug level causing microscopically detectable alteration of normal cell morphology after 3 days; type: cell-based
[12] = system: Influenza A virus; test: Antiviral activity against influenza H1N1 virus in MDCK cells assessed as reduction of virus-induced cytopathicity by MTS method; type: functional, organism-based; details: Influenza A virus, H1N1, MDCK
[13] = Cytotoxicity against feline CRFK cells by MTS assay; type: cell-based, Felis catus; details: cat
[14] = target: Human immunodeficiency virus type 1 reverse transcriptase (Human immunodeficiency virus 1, UniProt Q72547, K103N); test: Inhibition of HIV1 reverse transcriptase p66/p51 K103N mutant; details: read-out: IC50; procedure, shortened: as §2
[15] = system: Human alphaherpesvirus 1; test: Antiviral activity against HSV1 KOS in human HEL cells assessed as protection against virus-induced cytopathicity; type: functional, organism-based; details: Human alphaherpesvirus 1, KOS
[16] = system: Vesicular stomatitis virus; test: Antiviral activity against VSV in human HeLa cells assessed as protection against virus-induced cytopathicity; type: functional, organism-based
[17] = Cytotoxicity against human HeLa cells assessed as drug level causing microscopically detectable alteration of normal cell morphology after 3 days; type: cell-based
Procedure, shortened: (§4)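 Serial compound dilutions added to confluent HeLa or Vero monolayers. MCC = minimum concentration causing microscopically detectable alteration of cell morphology after 3 days of incubation.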

[18] = system: Influenza A virus; test: Antiviral activity against influenza H1N1 virus in MDCK cells assessed as reduction of virus-induced cytopathicity by visual cytopathic effect scoring method; type: functional, organism-based
[19] = system: CCRF-CEM; test: Antiproliferative activity against human CEM cells after 3 days; type: cell-based; details: 72 h
Procedure, shortened: (§5)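 Cells seeded at 5 × 10⁴ to 7.5 × 10⁴ cells/200 µL with or without serial compound dilutions; incubated at 37 °C for 2 days (L1210) or 3 days (Molt4/C8, CEM). Cell numbers counted with a Coulter counter. CC₅₀ = concentration reducing proliferation by 50% versus untreated controls, read from plots of cell number (% of control) against concentration. Means of at least two independent experiments.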

[20] = system: Respiratory syncytial virus; test: Antiviral activity against RSV Long in human HeLa cells assessed as protection against virus-induced cytopathicity; type: functional, organism-based; procedure, shortened: as §1
[21] = system: Influenza A virus H3N2; test: Antiviral activity against influenza H3N2 virus in MDCK cells assessed as reduction of virus-induced cytopathicity by visual cytopathic effect scoring method; type: functional, organism-based
[22] = system: L1210; test: Antiproliferative activity against mouse L1210 cells after 2 days; type: cell-based; details: L1210, 48 h; procedure, shortened: as §5
[23] = Cytotoxicity against MDCK cells assessed as drug level causing microscopically detectable alteration of normal cell morphology; type: cell-based, Canis lupus familiaris; details: dog
[24] = Antiproliferative activity against human Molt4/C8 cells after 3 days; type: cell-based; details: MOLT-4, 72 h; procedure, shortened: as §5
[25] = system: Feline coronavirus; test: Antiviral activity against Feline coronavirus in feline […] cells assessed as inhibition of virus-induced cytopathicity; type: functional, organism-based; details: Alphacoronavirus 1
[26] = system: Vaccinia virus; test: Antiviral activity against Vaccinia virus Lederle in human HEL cells assessed as protection against virus-induced cytopathicity; type: functional, organism-based; details: Orthopoxvirus vaccinia
[27] = system: Influenza B virus; test: Antiviral activity against influenza B virus in MDCK cells assessed as reduction of virus-induced cytopathicity by MTS method; type: functional, organism-based
[28] = system: Human alphaherpesvirus 2; test: Antiviral activity against HSV2 G in human HEL cells assessed as protection against virus-induced cytopathicity; type: functional, organism-based; details: Human alphaherpesvirus 2, strain G; procedure, shortened: as §1
[29] = Cytotoxicity against african green monkey Vero cells assessed as drug level causing microscopically detectable alteration of normal cell morphology after 3 days; type: cell-based; details: chlorocebus sabaeus; procedure, shortened: as §4
[30] = system: Human immunodeficiency virus 1; test: Antiviral activity against HIV1 3B in human CEM cells assessed as protection against virus-induced cytopathicity after 4 days; type: functional, organism-based; details: Human immunodeficiency virus 1, 3B, CCRF-CEM, 96 h; procedure, shortened: as §3
[31] = system: Influenza A virus H3N2; test: Antiviral activity against influenza H3N2 virus in MDCK cells assessed as reduction of virus-induced cytopathicity by MTS method; type: functional, organism-based
[32] = system: Felid alphaherpesvirus 1; test: Antiviral activity against Feline herpesvirus in feline […] cells assessed as inhibition of virus-induced cytopathicity; type: functional, organism-based
[33] = system: Mammalian orthoreovirus 1; test: Antiviral activity against Reovirus 1 in african green monkey Vero cells assessed as protection against virus-induced cytopathicity; type: functional, organism-based; details: Mammalian orthoreovirus 1, Vero; procedure, shortened: as §1
[34] = system: Coxsackievirus B4; test: Antiviral activity against Coxsackievirus B4 in african green monkey Vero cells assessed as protection against virus-induced cytopathicity; type: functional, organism-based; details: Enterovirus B; procedure, shortened: as §1
[35] = system: Human respirovirus 3; test: Antiviral activity against Parainfluenza virus type 3 in african green monkey Vero cells assessed as protection against virus-induced cytopathicity; type: functional, organism-based; details: Human respirovirus 3, Vero; procedure, shortened: as §1
[36] = Cytotoxicity against MDCK cells by MTS assay; type: cell-based, Canis lupus familiaris; details: dog

SMILES | EC50 [1] [µM] | EC50 [2] [µM] | IC50 [3] [µM] | EC50 [4] [µM] | IC50 [5] [µM] | EC50 [6] [µM] | IC50 [7] [µM] | EC50 [8] [µM] | EC50 [9] [µM] | EC50 [10] [µM] | MCC at 72 h [11] [µM] | EC50 [12] [µM] | CC50 [13] [µM] | IC50 [14] [µM] | EC50 [15] [µM] | EC50 [16] [µM] | MCC at 72 h [17] [µM] | EC50 [18] [µM] | IC50 [19] [µM] | EC50 [20] [µM] | also measured
Cc1cc(C)cc(S(=O)(=O)c2c(C(=O)NCC(N)=O)[nH]c3ccc([N+](=O)[O-])cc23)c1 | > 20 | > 100 | 0.034 | > 20 | 2.91 | > 100 | 0.206 | > 20 | > 50 | > 100 | 100 | > 20 | > 100 | 0.417 | > 20 | > 100 | > 100 | > 20 | ≥ 500 | > 100 | EC50 [21]: > 20 µM; IC50 [22]: > 500 µM; MCC [23]: 100 µM; IC50 [24]: > 500 µM; EC50 [25]: > 100 µM; EC50 [26]: > 20 µM; EC50 [27]: > 20 µM; EC50 [28]: > 20 µM; MCC at 72 h [29]: > 100 µM; EC50 [30]: 0.0024 µM; EC50 [31]: > 20 µM; EC50 [32]: > 100 µM; EC50 [33]: > 100 µM; EC50 [34]: > 100 µM; EC50 [35]: > 100 µM; CC50 [36]: > 100 µM
Cc1cc(C)cc(S(=O)(=O)c2c(C(=O)NC(C)C(N)=O)[nH]c3ccc(Cl)c(F)c23)c1 (stereo not drawn) | > 20 | > 20 | 0.062 | > 4 | 6.28 | > 20 | 0.27 | > 20 | > 10 | > 4 | 100 | > 4 | 51.4 | 1.52 | > 20 | > 4 | 20 | > 4 | 21 | > 4 | EC50 [21]: > 4 µM; IC50 [22]: 30 µM; MCC [23]: 20 µM; IC50 [24]: 22 µM; EC50 [25]: > 20 µM; EC50 [26]: > 20 µM; EC50 [27]: > 4 µM; EC50 [28]: > 20 µM; MCC at 72 h [29]: 100 µM; EC50 [30]: 0.0037 µM; EC50 [31]: > 4 µM; EC50 [32]: > 20 µM; EC50 [33]: > 20 µM; EC50 [34]: 20 µM; EC50 [35]: > 20 µM; CC50 [36]: 6.5 µM
Cc1cc(C)cc(S(=O)(=O)c2c(C(=O)NCC(N)=O)[nH]c3ccc(Br)cc23)c1 | > 20 | > 20 | 0.026 | > 4 | 2.21 | > 20 | 0.199 | > 20 | 43 | 4 | 100 | > 4 | 53 | 0.782 | > 20 | > 20 | 100 | > 4 | 31 | 20 | EC50 [21]: > 4 µM; IC50 [22]: 40 µM; MCC [23]: 20 µM; IC50 [24]: 17 µM; EC50 [25]: > 20 µM; EC50 [26]: > 20 µM; EC50 [27]: > 4 µM; EC50 [28]: > 20 µM; MCC at 72 h [29]: 100 µM; EC50 [30]: 0.0026 µM; EC50 [31]: > 4 µM; EC50 [32]: > 20 µM; EC50 [33]: > 20 µM; EC50 [34]: > 20 µM; EC50 [35]: > 20 µM; CC50 [36]: 9.8 µM
